Source: ChEMBL document CHEMBL2016470, “Quinolinyl- and phenantridinyl-acetamides as bradykinin B1 receptor antagonists” (Bioorg Med Chem Lett, 2012)
Active and inactive are the calls of the source. The calls are words filed in the database; no cut-off is given here.

Columns and labels:
B1 bradykinin receptor [1] = biological target: T1, B1 bradykinin receptor (Homo sapiens, UniProt P46663); assay: Binding affinity to human bradykinin B1 receptor
T1 sequence (P46663 whole entry): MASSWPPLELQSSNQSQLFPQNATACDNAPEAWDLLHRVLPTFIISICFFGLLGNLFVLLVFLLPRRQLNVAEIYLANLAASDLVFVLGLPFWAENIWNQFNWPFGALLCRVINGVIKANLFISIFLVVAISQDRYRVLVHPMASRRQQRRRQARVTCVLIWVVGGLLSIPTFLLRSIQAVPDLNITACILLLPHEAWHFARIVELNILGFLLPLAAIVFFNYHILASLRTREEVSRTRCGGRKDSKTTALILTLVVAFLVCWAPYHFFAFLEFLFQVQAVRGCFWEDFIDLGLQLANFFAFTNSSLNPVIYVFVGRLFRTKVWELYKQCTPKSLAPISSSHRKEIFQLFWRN

Rattus norvegicus [2] = assay: Antiinflammatory activity in Wistar rat pain model assessed as inhibition of DABK-induced paw oedema at 1 mg/kg, po administered 60 mins before DABK challenge; assay type: functional
In short: (§1)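 Male Wistar rats, 120–150 g, LPS-pretreated; oral dosing in 5% (v/v) Tween 80 in saline before DABK injection. Paw volume by plethysmometer at 0, 10, 20, 30 min post-DABK; maximum edema volume taken. Percent inhibition from treated group means versus simultaneous vehicle means; ANOVA with Dunnett's test versus vehicle.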

Rattus norvegicus [3] = assay: Antiinflammatory activity in Wistar rat pain model assessed as inhibition of DABK-induced paw oedema at 0.3 mg/kg, po administered 60 mins before DABK challenge; assay type: functional; in short: as §1
Rattus norvegicus [4] = assay: Antiinflammatory activity in Wistar rat pain model assessed as inhibition of DABK-induced paw oedema at 3 mg/kg, po administered 60 mins before DABK challenge; assay type: functional; conditions: read-out: INH; in short: as §1
Rattus norvegicus [5] = assay: Antihyperalgesic activity in Sprague-Dawley rat assessed as decrease in CFA-induced joint pain at 1 to 3 mg/kg, po administered 3 days post CFA challenge; assay type: functional, organism-based
In short: (§2)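 Knee monoarthritis induced by intra-articular CFA (0.1 ml); joint pain read as hind-limb weight-bearing deficit on an incapacitance tester (difference between un-injected and injected limbs as % of total hind-limb weight). Rats with post-CFA baseline 20–60% enrolled and randomized to equalize baselines; oral dosing on Day 3 post-CFA in 5% Tween 80 in saline; readings pre-dose and 0.5, 1, 2, 3, 4 h post-dose; change from baseline at maximum effect.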

Liver microsomes [6] = assay: Intrinsic clearance in rat liver microsomes assessed per gram of liver at 2.5 uM after 20 mins; assay type: ADME, Microsome
Liver microsomes [7] = assay: Intrinsic clearance in human liver microsomes assessed per gram of liver at 2.5 uM after 20 mins; assay type: ADME, Microsome
B1 bradykinin receptor [8] = biological target: T2, B1 bradykinin receptor (Rattus norvegicus, UniProt P97583); assay: Antagonist activity at rat bradykinin B1 receptor; assay type: functional
T2 sequence (P97583 whole entry): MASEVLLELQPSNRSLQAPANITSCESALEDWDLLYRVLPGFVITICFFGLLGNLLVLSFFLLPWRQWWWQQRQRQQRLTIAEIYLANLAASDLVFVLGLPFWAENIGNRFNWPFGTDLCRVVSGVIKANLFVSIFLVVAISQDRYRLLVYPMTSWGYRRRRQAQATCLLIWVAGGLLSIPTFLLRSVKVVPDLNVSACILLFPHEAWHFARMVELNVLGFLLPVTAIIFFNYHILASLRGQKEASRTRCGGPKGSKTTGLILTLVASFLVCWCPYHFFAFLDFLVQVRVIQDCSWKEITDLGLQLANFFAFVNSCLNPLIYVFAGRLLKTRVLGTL

Rattus norvegicus [9] = assay: Antiinflammatory activity in Wistar rat pain model assessed as inhibition of DABK-induced paw oedema at 0.3 mg/kg, po administered 120 mins before DABK challenge measured by plethysometric analysis; assay type: functional; in short: as §1
Rattus norvegicus [10] = assay: Antiinflammatory activity in Wistar rat pain model assessed as inhibition of DABK-induced paw oedema at 0.03 mg/kg, po administered 120 mins before DABK challenge measured by plethysometric analysis; assay type: functional; in short: as §1
Rattus norvegicus [11] = assay: Antiinflammatory activity in Wistar rat pain model assessed as inhibition of DABK-induced paw oedema at 0.1 mg/kg, po administered 120 mins before DABK challenge measured by plethysometric analysis; assay type: functional; in short: as §1
Rattus norvegicus [12] = assay: Antiinflammatory activity in po dosed Wistar rat pain model assessed as inhibition of DABK-induced paw oedema administered 120 mins before DABK challenge measured by plethysometric analysis; assay type: functional, organism-based; in short: as §1
Rattus norvegicus [13] = assay: Antihyperalgesic activity in po dosed Sprague-Dawley rat assessed as decrease in CFA-induced joint pain administered 3 days post CFA challenge; assay type: functional, organism-based; in short: as §2
[14] = biological target: T3, B2 bradykinin receptor (Homo sapiens) (UniProt P30411); assay: Antagonist activity at human bradykinin B2 receptor at 1 uM; assay type: functional; parameters: scale not given: the % may be the effect or the level left
T3 sequence (whole entry): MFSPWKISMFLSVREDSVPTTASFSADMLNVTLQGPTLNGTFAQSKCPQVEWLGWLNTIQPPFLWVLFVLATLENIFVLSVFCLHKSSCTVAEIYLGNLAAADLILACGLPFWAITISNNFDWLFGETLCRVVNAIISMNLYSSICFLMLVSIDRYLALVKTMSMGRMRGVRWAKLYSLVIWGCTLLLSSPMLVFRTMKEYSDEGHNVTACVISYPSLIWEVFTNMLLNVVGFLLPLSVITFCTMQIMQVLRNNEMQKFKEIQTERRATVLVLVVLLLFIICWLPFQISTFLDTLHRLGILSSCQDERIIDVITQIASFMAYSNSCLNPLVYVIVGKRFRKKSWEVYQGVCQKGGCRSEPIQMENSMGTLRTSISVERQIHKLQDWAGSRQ

Rattus norvegicus [15] = assay: Antiinflammatory activity in Wistar rat pain model assessed as inhibition of DABK-induced paw oedema at 10 mg/kg, po administered 30 mins before DABK challenge measured by plethysometric analysis; assay type: functional; in short: as §1
Rattus norvegicus [16] = assay: Antiinflammatory activity in Wistar rat pain model assessed as inhibition of DABK-induced paw oedema at 3 mg/kg, po administered 30 mins before DABK challenge measured by plethysometric analysis; assay type: functional; in short: as §1
Rattus norvegicus [17] = assay: Antiinflammatory activity in Wistar rat pain model assessed as inhibition of DABK-induced paw oedema at 1 mg/kg, po administered 30 mins before DABK challenge measured by plethysometric analysis; assay type: functional; in short: as §1

SMILES: O=C(CC1Cc2ccccc2CN1S(=O)(=O)c1ccc(Cl)c(Cl)c1)NCCc1ccc(C2=NCCN2)cc1 (centres undefined)
- Ki (B1 bradykinin receptor [1]): 481 nM

SMILES: O=C(CC1c2ccccc2CCN1S(=O)(=O)c1ccc(Cl)c(Cl)c1)Nc1ccc(N2CCC(N3CCCCC3)CC2)cc1 (centres undefined)
- Ki (B1 bradykinin receptor [1]): 138 nM

SMILES: O=C(O)Cc1ccccc1Nc1c(Cl)cccc1Cl [DICLOFENAC]
- inhibition in vivo at 1 mg/kg (Rattus norvegicus [2]): 24%
- inhibition in vivo at 0.3 mg/kg (Rattus norvegicus [3]): 23%
- inhibition in vivo at 3 mg/kg (Rattus norvegicus [4]): 35%
- Activity (Rattus norvegicus [5]): Active

SMILES: O=C(CC1CCc2ccccc2N1S(=O)(=O)c1ccc(Cl)c(Cl)c1)NCCN1CCN(c2ccncc2)CC1 (centres undefined)
- Ki (B1 bradykinin receptor [1]): 166 nM
- CLint (Liver microsomes [6]): 7.4 mL/min/g
- CLint (Liver microsomes [7]): 16.8 mL/min/g

SMILES: O=C(CC1c2ccccc2-c2ccccc2N1S(=O)(=O)c1ccc(Cl)c(Cl)c1)NCCc1ccc(C2=NCCN2)cc1 (centres undefined)
- Ki (B1 bradykinin receptor [1]): 3.1 nM
- CLint (Liver microsomes [6]): 2.5 mL/min/g
- CLint (Liver microsomes [7]): 9.8 mL/min/g
- IC50 (B1 bradykinin receptor [8]): 28 nM

SMILES: COc1cccc2c1-c1ccccc1N(S(=O)(=O)c1ccc(Cl)c(Cl)c1)C2CC(=O)N[C@H]1CC[C@H](CCN2CCCC2)CC1 (some centres undefined)
- inhibition in vivo at 0.3 mg/kg (Rattus norvegicus [9]): 54%
- inhibition in vivo at 0.03 mg/kg (Rattus norvegicus [10]): 19%
- Ki (B1 bradykinin receptor [1]): 8.9 nM
- inhibition in vivo at 0.1 mg/kg (Rattus norvegicus [11]): 27%
- CLint (Liver microsomes [6]): 1.8 mL/min/g
- inhibition (Rattus norvegicus [12]): Dose-dependent effect
- Activity (Rattus norvegicus [13]): Dose-dependent effect
- CLint (Liver microsomes [7]): 1.1 mL/min/g
- IC50 (B1 bradykinin receptor [8]): 43 nM
- Activity [14]: 5.8%

SMILES: Cc1cc(C)c(S(=O)(=O)N2c3ccccc3-c3ccccc3C2CC(=O)NCCc2ccc(C3=NCCN3)cc2)cc1C (centres undefined)
- Ki (B1 bradykinin receptor [1]): 2.9 nM
- CLint (Liver microsomes [6]): 2.7 mL/min/g
- CLint (Liver microsomes [7]): 16.4 mL/min/g
- IC50 (B1 bradykinin receptor [8]): 21 nM

SMILES: O=C(CC1CCc2ccccc2N1S(=O)(=O)c1ccc(Cl)c(Cl)c1)NCCc1ccc(C2=NCCN2)cc1 (centres undefined)
- Ki (B1 bradykinin receptor [1]): 6.3 nM
- CLint (Liver microsomes [6]): 2.6 mL/min/g
- CLint (Liver microsomes [7]): 7.1 mL/min/g

SMILES: COc1ccc(S(=O)(=O)N2c3ccccc3-c3ccccc3C2CC(=O)NCCc2ccc(C3=NCCN3)cc2)cc1 (centres undefined)
- Ki (B1 bradykinin receptor [1]): 15.5 nM
- CLint (Liver microsomes [6]): 4.8 mL/min/g
- CLint (Liver microsomes [7]): 14.5 mL/min/g
- IC50 (B1 bradykinin receptor [8]): 81 nM

SMILES: O=C(CC1c2cc(F)ccc2-c2ccccc2N1S(=O)(=O)c1ccc(Cl)c(Cl)c1)NCCc1ccc(C2=NCCN2)cc1 (centres undefined)
- Ki (B1 bradykinin receptor [1]): 1.2 nM
- CLint (Liver microsomes [6]): 1.6 mL/min/g
- CLint (Liver microsomes [7]): 5.5 mL/min/g
- IC50 (B1 bradykinin receptor [8]): 45 nM

SMILES: O=C(CC1C(=O)Nc2ccccc2N1S(=O)(=O)c1ccc(Cl)c(Cl)c1)Nc1ccccc1 (centres undefined)
- Ki (B1 bradykinin receptor [1]): 1400 nM

SMILES: COc1cccc2c1-c1ccccc1N(S(=O)(=O)c1ccc(Cl)c(Cl)c1)C2CC(=O)NCCc1ccc(C2=NCCN2)cc1 (centres undefined)
- Ki (B1 bradykinin receptor [1]): 1.7 nM
- CLint (Liver microsomes [6]): 2.6 mL/min/g
- CLint (Liver microsomes [7]): 1 mL/min/g
- IC50 (B1 bradykinin receptor [8]): 21 nM

SMILES: O=C(CC1c2ccccc2CCN1S(=O)(=O)c1ccc(Cl)c(Cl)c1)N[C@H]1CC[C@H](CCC2=NCCN2)CC1 (some centres undefined)
- Ki (B1 bradykinin receptor [1]): 1 nM
- CLint (Liver microsomes [6]): 1.1 mL/min/g
- CLint (Liver microsomes [7]): 12.5 mL/min/g

SMILES: O=C(CC1CCc2ccccc2N1S(=O)(=O)c1ccc(Cl)c(Cl)c1)N[C@H]1CC[C@H](CCC2=NCCN2)CC1 (some centres undefined)
- Ki (B1 bradykinin receptor [1]): 4.3 nM
- CLint (Liver microsomes [6]): 0.6 mL/min/g
- CLint (Liver microsomes [7]): 9 mL/min/g

SMILES: Cc1ccc(S(=O)(=O)N2c3ccccc3-c3ccccc3C2CC(=O)NCCc2ccc(C3=NCCN3)cc2)cc1 (centres undefined)
- Ki (B1 bradykinin receptor [1]): 4.7 nM
- CLint (Liver microsomes [6]): 1.5 mL/min/g
- CLint (Liver microsomes [7]): 12.9 mL/min/g
- IC50 (B1 bradykinin receptor [8]): 52 nM

SMILES: COc1ccc2cc(S(=O)(=O)N[C@H](CC(=O)N[C@H](Cc3ccc(CN4[C@H](C)CCC[C@@H]4C)cc3)C(=O)N(C)C(C)C)c3ccc4c(c3)OCO4)ccc2c1
- inhibition in vivo at 10 mg/kg (Rattus norvegicus [15]): 30%
- inhibition in vivo at 3 mg/kg (Rattus norvegicus [16]): 16%
- inhibition in vivo at 1 mg/kg (Rattus norvegicus [17]): 6%
- Activity (Rattus norvegicus [5]): Active

SMILES: O=C(CC1c2ccccc2CCN1S(=O)(=O)c1ccc(Cl)c(Cl)c1)N1CCC(Cc2ccc(C3=NCCN3)cc2)CC1 (centres undefined)
- Ki (B1 bradykinin receptor [1]): 3.8 nM
- CLint (Liver microsomes [6]): 2.4 mL/min/g
- CLint (Liver microsomes [7]): 13.1 mL/min/g

SMILES: O=C(CC1c2cc(F)cc(F)c2-c2ccccc2N1S(=O)(=O)c1ccc(Cl)c(Cl)c1)NCCc1ccc(C2=NCCN2)cc1 (centres undefined)
- Ki (B1 bradykinin receptor [1]): 9.1 nM
- CLint (Liver microsomes [6]): 3.9 mL/min/g
- CLint (Liver microsomes [7]): 8 mL/min/g
- IC50 (B1 bradykinin receptor [8]): 42 nM

SMILES: O=C(CC1CCc2ccccc2N1S(=O)(=O)c1ccc(Cl)c(Cl)c1)Nc1ccc(N2CCC(N3CCCCC3)CC2)cc1 (centres undefined)
- Ki (B1 bradykinin receptor [1]): 628 nM

SMILES: O=C(CC1c2ccccc2CCN1S(=O)(=O)c1ccc(Cl)c(Cl)c1)NCCc1ccc(C2=NCCN2)cc1 (centres undefined)
- Ki (B1 bradykinin receptor [1]): 2.2 nM
- CLint (Liver microsomes [6]): 1.9 mL/min/g
- CLint (Liver microsomes [7]): 4.2 mL/min/g

SMILES: O=C(CC1COc2ccccc2N1S(=O)(=O)c1ccc(Cl)c(Cl)c1)NCCc1ccc(C2=NCCN2)cc1 (centres undefined)
- Ki (B1 bradykinin receptor [1]): 480 nM
